From PubChem BioAssay
Yeast eIF2B: modulators of yeast eIF2B activity; S. cerevisiae eIF2B-epsilon R284H, GCN4-lacZ luminescence; inhibition, % at 25 µM (by protocol); 27,000 compounds, 0.91% hits;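 active = mutant luminescence inhibited past about 50% while wild type luminescence and mutant growth stay under set limits, limit read from the data; inconclusive = mutant versus wild type luminescence inhibition gap past a set limit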
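System: Yeast eIF2B-epsilon R284H mutant carrying GCN4–beta-galactosidase fusion | Read-out basis: Percent inhibition, luminescence and growth | Compound: 25 µM single dose | Times: 16 h at 30 °C exposure | Measured by: Luminescence and A595 | Buffer or medium: YPD medium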
Yeast growth tox: Inhibits yeast growth, turbidity readout; growth inhibition, % at 25 µM (by protocol); 30,000 compounds, 0.3% hits; S. cerevisiae wild-type growth, A595 turbidity, 16 h;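 active = mutant and wild-type yeast strains alike exhibit over 30% growth inhibition; inconclusive = a strain exceeds 50% while the second remains under 30%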;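 note: 0% = untreated cell controls and 100% = YPD media blanks without cells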
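Test system: Wild-type and eIF2Bepsilon-R284H mutant S. cerevisiae, screened separately | Dosing: Single 25 µM compound dose in 0.2% DMSO | Schedule: 16 h compound exposure during growth at 30 °C | Detection: A595 turbidity | Evaluation: Growth inhibition (%) versus cell controls and blanks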
The depositor's hits bear a star; ? = inconclusive; nt = no result given; ! = not active in a repeat. Rows were chosen to be rich in hits. Some 1% of all compounds tested hit in one or more screens of this group.

SMILES | Yeast eIF2B | Yeast growth tox
CC(C)(C)C(=O)Nc1ccc(Oc2ccc3c(c2)C(=O)N(c2ccc(O)cc2)C3=O)cc1 | 8.1 | -9.6
CCOC(=O)c1c(NC(=O)COC)sc2c1CCCC2 | 64.8* | 2.3
Fc1ccc(-c2cc3nc(-c4ccccc4)cc(N4CCN(CCN5CCOCC5)CC4)n3n2)cc1 | -8.8 | 31.4*
CCN(CC)C(=O)Sc1cccc2cccnc12 | 22.5 | 17.9
Cc1cccc(C)c1OCc1nnc2c3cnn(C)c3ncn12 | -12.5 | 13.4
CC(C)=CC(=O)Nc1ccc2c(c1)OCO2 | 54.2* | 26.1
O=C(Cn1c(-c2ccccc2)noc1=O)Nc1ccc(N2CCCCCC2)cc1 | -0.1 | nt
O=c1c(Cl)c(NCCCO)cnn1-c1nc2ccccc2[nH]1 | 55.8* | 29.0
COC(=O)C(Cc1cnc(Cl)s1)(C(=O)OC)c1ccc([N+](=O)[O-])cc1 | 20.4 | 17.0
O=C(OCCn1cncn1)c1cc2ccccc2oc1=O | 59.2* | -4.7
CCOc1ccccc1Oc1ccc(C(F)(F)F)cn1 | 11.6 | 15.4
O=C(c1ccccc1)c1cc[n+]([O-])cc1 | 36.3 | -14.7
CN(c1ccc(C(=O)N2CCOCC2)cc1)S(C)(=O)=O | nt | 11.3
CCCc1cc(=O)[nH]c(SCC(=O)c2cc(C)n(C(C)COC)c2C)n1 (stereo not given) | 57.3* | 14.4
Cc1nn2c(C)c(C(=O)Nc3ccccc3)cnc2c1C#N | -9.8 | ?
CCn1c(NCc2ccccc2Cl)nc2ccccc21 | 18.7 | 4.8
CCn1cc(C(=O)Nc2ccc(-n3cnnn3)c(OC)c2)c(=O)c2ccc(C)nc21 | 2.9 | -10.5
COCC(=O)NC(c1ccccc1)c1ccccc1 | 62.4* | 8.7
Cc1ccc(C(=O)Nc2nnc(C3CCCCC3)s2)o1 | nt | 10.0
COc1ccc(C(=O)Nn2c(C)nnc2-n2nc(C)cc2C)cc1OC | 55.6* | -0.4
Cc1cccc(-n2c(=O)[nH]c3c(C(N)=O)nc(C(C)C)nc32)c1 | -4.5 | 10.0
Cc1cc(Cl)ccc1N=c1ssnc1Cl | 1.9 | 78.9*
CCOc1ccc(OCCN2C(=O)NC3(CCCc4ccccc43)C2=O)cc1 (stereo not given) | 33.5 | -7.8
O=C(CN(CC1CCCO1)C(=O)CCC(=O)Nc1ccccn1)NCc1ccccc1 (stereo not given) | -9.1 | 24.7
CCCC(=O)O[C@H]1C[C@@H](C)N(C(=O)c2ccccc2)c2ccc(C)cc21 | 9.7 | 6.5
SMILES | Yeast eIF2B | Yeast growth tox
CC(=O)Nc1cc(C(F)(F)F)ccc1OCCOc1ccccc1 | 55.1* | -5.6
COc1cc(CNn2cnnc2)ccc1OCC(=O)NC1CCCCC1 | -34.5 | 15.3
CCN(CC)C(=O)CSc1nc2ccccc2c(=O)n1OC(C)C | nt | 8.1
CCCCCCCCCCn1c2c(c(=N)c3c1CCC3)CCC2 | nt | 78.9*
Cc1cc(/C=N/n2cnnc2)c(C)n1-c1ccc(OCc2ccc(Cl)cc2Cl)cc1 | 1.4 | 62.3*
CC1CCCCN1c1nc2nonc2nc1N1CCCCC1C (stereo not given) | -15.5 | -1.3
CC(C)OC(=O)CSc1nc2ccccc2s1 | nt | -12.0
CC1(C)Cc2c(sc3c2c(=N)n(Cc2ccco2)c(=O)n3Cc2ccc(F)cc2)CO1 | 56.6* | -22.9
CCOC(=O)c1c(N)nn(C(=O)C(C)C)c1-c1ccc(OC)cc1 | 12.1 | -41.0
CCOCCCNC(=O)c1c[nH]c2ccc(C)cc2c1=O | 52.3* | -3.3
N#CC1=C(N)N2C(=C(C#N)C1c1ccccc1)Sc1ccccc12 (stereo not given) | 13.8 | 7.2
CCCCCCC1CCC(C(=O)Nn2c(C)nc3ccccc3c2=O)CC1 (stereo not given) | nt | -7.3
N#Cc1c(/N=C/c2cccs2)sc2c1CCC2 | -13.8 | -0.5
CC(=O)Nc1ccc(NC(=O)CSc2ncnn2-c2ccccc2)cc1 | 9.5 | -6.7
COc1ccc(C2(O)CCN(Cc3nnnn3Cc3ccc(C)cc3)CC2)cc1 | -5.9 | 10.9
CN1CCN(c2nc(N3CCN(CCO)CC3)nc3ccccc23)CC1 | 54.9* | -5.3
CC1(C)CC(=O)C(Sc2nnc(-c3ccc(NS(C)(=O)=O)cc3)n2Cc2ccco2)C(=O)C1 | 18.0 | 7.5
COc1ccc(S(=O)(=O)N(CCCN2CCOCC2)Cc2cccc3ccccc23)cc1 | 2.8 | 2.8
CN(C)C(=O)Cn1nc(-c2ccccc2)c2ccccc2c1=O | 10.5 | nt
Cc1cccc(C)c1OCCCCCNCCO | 29.2 | 13.1
Cc1cc(/C=N/n2cnnc2)c(C)n1-c1ccccc1 | nt | 12.7
CSc1ccccc1C(=O)NCC1CCCO1 (stereo not given) | nt | 13.2
N/C(Cc1ccc(Cl)cc1)=N\OC(=O)c1ccccc1 | -0.3 | 71.2*
O=C(COc1ccccc1Cl)N1CCN(c2ccc(F)cc2)CC1 | 20.6 | 7.9
CCOc1cc(C(C#N)N2CCCCC2)ccc1OC (stereo not given) | -12.3 | 8.6
SMILES | Yeast eIF2B | Yeast growth tox
CCOC(=O)CSc1nnc2n(C3CCCCC3)c(=O)c3c4c(sc3n12)CCCC4 | 11.5 | -2.5
CCCCCC(=O)N(O)C1CC(=O)N(c2ccccc2)C1=O (stereo not given) | 46.6 | 38.2*
COc1cccc(N2C(=O)Nc3ccccc3C2(O)C(=O)NCc2ccc3c(c2)OCO3)c1 (stereo not given) | 6.4 | 8.0
CCSc1nnc(NC(=O)c2ccccn2)s1 | 82.5 | 66.2*
COc1ccc(C2=CC(c3sccc3C)n3nnnc3N2)cc1 (stereo not given) | 56.2* | 13.8
COc1ccc(C(=O)Nc2ccc3c(c2)nc(CN2CCN(C(C)=O)CC2)n3C)cc1 | nt | -1.1
COc1ccc(C2C(C#N)=C(N)OC3=C2C(=O)CC(C)(C)C3)c(OC)c1OC (stereo not given) | 14.5 | 9.1
COc1ccc(Nc2nc(N3CCCCC3)nc3ccccc23)c(OC)c1 | 5.9 | -7.7
CNC(=O)CCn1nc(-c2ccccc2)c2ccccc2c1=O | 58.9* | -4.0
Cc1ccccc1-n1nc2c(c1NC(=O)c1c(-c3ccccc3Cl)noc1C)CSC2 | 17.1 | 10.8
Oc1ccccc1-c1nnc(-c2ccc(C(F)(F)F)cc2)o1 | 52.8* | -4.2
CC1CCN(S(=O)(=O)c2ccc(C(=O)OCc3ccc4c(c3)OCO4)cc2)CC1 | nt | -4.8
CCOC(=O)c1cccc(NC(=O)CCc2nc(-c3ccc(C)cc3)no2)c1 | -8.2 | -10.9
Cc1ccc(-c2noc(CSc3ccccc3)n2)cc1 | 21.4 | 8.3
COc1ccc(-c2nnn(CC(=O)N(Cc3ccc(F)cc3)C(C(=O)NC3CCCC3)c3ccc(F)cc3)n2)cc1 (stereo not given) | 55.5* | -7.9
COc1cc(/C=C2\C(=O)N(CCC#N)N=C2C)c(Br)cc1OC(C)C | 53.0* | -16.8
O=C(NCCN1CCCCC1)Nc1ccccc1 | 23.5 | -27.7
Cc1cc2n(c(=O)c1C#N)CCCN2c1cccc(Cl)c1 | 44.7 | -3.2
Cc1cc(S(=O)(=O)Nc2c(C)ccc3nsnc23)ccc1F | 22.0 | 5.9
Cc1nnc(NC2CCCCC2)[nH]c1=O | 65.1* | 14.9
O=C1CNC(=O)N1Cc1ccc(Br)cc1 | 51.0* | -8.9
CC(C)C(=O)N1CCN(C2=NS(=O)(=O)c3ccccc32)CC1 | 53.2* | -8.9
COc1ccc(S(=O)(=O)N2CCC(C)CC2)cc1Br | 16.1 | -3.6
CCOC(=O)c1nn(-c2cccc(Cl)c2)c2nc(CC(C)C)c(C#N)c(=O)n12 | 50.2* | 0.9
COc1ccc(S(=O)(=O)CCC(=O)N2CC(=O)N(CCc3ccccc3)C(=O)C2)cc1 | 25.1 | 4.2
COc1cc(C(=O)Nc2ccc(O)cc2)ccc1OC(C)=O | 63.1 | 3.7
Cc1c(N=Cc2c(O)n(Cc3ccco3)c(=O)c3ccccc23)c(=O)n(-c2ccccc2)n1C | 50.6*! | -20.4
